According to ChEMBL document CHEMBL3297688, “New orally active dual enkephalinase inhibitors (DENKIs) for central and peripheral pain treatment” (J Med Chem, 2014):
One block for each compound: values may come before it. Calls of active or inactive are those of the source.

Experiments:
Mus musculus [1] = assay: Antinociceptive activity in OF1 mouse acute central pain model at 150 mg/kg, po administered with EtOH/PEG400/water after 40 mins by hot plate test relative to vehicle-treated control; assay type: functional
Summary of the method: (§1)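 Oral gavage in male OF1 mice, vehicle EtOH/PEG400/H2O (10/40/50); 150 mg/kg for single-dose lines. Hot plate (52 ± 1 °C) jump latency read at 20, 40 and 60 min, 240 s cutoff, % MPE. […] ANOVA + Newman–Keuls or Bonferroni.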

Mus musculus [2] = assay: Antinociceptive activity in OF1 mouse acute central pain model at 150 mg/kg, po administered with EtOH/PEG400/water after 20 mins by hot plate test relative to vehicle-treated control; assay type: functional; summary of the method: as §1
Mus musculus [3] = assay: Antinociceptive activity in OF1 mouse acute central pain model at 150 mg/kg, po administered with EtOH/PEG400/water after 60 mins by hot plate test relative to vehicle-treated control; assay type: functional; summary of the method: as §1
Rattus norvegicus [4] = assay: Antinociceptive activity in iv dosed Sprague-Dawley rat acute centrospinal nociception model administered with EtOH/Tween80/water after 10 to 20 mins by tail flick test relative to vehicle-treated control; assay type: functional, organism-based; details: TDE = time-dependent effect
Mus musculus [5] = assay: Antinociceptive activity in OF1 mouse acute central pain model assessed as jump latency at 10 mg/kg, iv after 10 mins by hot plate test relative to vehicle-treated control in presence of naloxone; assay type: functional, organism-based; set-up: dose 10 mg/kg
Summary of the method: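 Naloxone 0.5 mg/kg given sc before the test compound (10 mg/kg iv) in male OF1 mice. Hot plate (52 ± 1 °C) jump latency measured, 240 s cutoff. n = 7–10 per group. ANOVA followed by Bonferroni versus vehicle and versus drug alone.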

Mus musculus [6] = assay: Antinociceptive activity in OF1 mouse acute central pain model assessed as time duration of action at 150 mg/kg, po administered with EtOH/PEG400/water after 20 to 60 mins by hot plate test relative to vehicle-treated control; assay type: functional; summary of the method: as §1
Mus musculus [7] = assay: Antihyperalgesic activity in OF1 mouse neuropathic pain model assessed as increase in partial sciatic nerve ligation-induced reduction in thermal threshold at 25 mg/kg, po by plantar test relative to vehicle-treated control; assay type: functional, organism-based; set-up: dose 25 mg/kg
Summary of the method: (§2)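 Partial ligation of 33–50% of the sciatic nerve in male OF1 mice; sham mice operated without ligation. Tested days 10–20 post-surgery, before and 20 min after 25 mg/kg po. Mechanical threshold by von Frey filaments; thermal latency by plantar test (8–10 s baseline, 20 s cutoff, mean of three trials at 5 min intervals). Ipsilateral and contralateral paws tested. n = 6–9 per group.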

Mus musculus [8] = assay: Antinociceptive activity in OF1 mouse persistent pain model assessed as reduction of formalin-induced paw licking at 50 mg/kg, po administered with EtOH/methyl cellulose in water 30 mins prior to formalin challenge measured after 1 to 5 mins relative to vehicle-treated control; assay type: functional; set-up: scale not given: the % may be the effect or the level left
Summary of the method: (§3)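 Male OF1 mice gavaged with 50 mg/kg in ethanol/methylcellulose 0.5% in water (1.5/98.5), 30 or 90 min before a plantar sc injection of 5% formalin (20 μL in saline). Licking time recorded over 0–5 min (early phase). n = 5–7 per group. ANOVA + Bonferroni versus vehicle.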

Mus musculus [9] = assay: Antinociceptive activity in po dosed OF1 mouse acute central pain model administered with EtOH/PEG400/water after 20 mins by hot plate test relative to vehicle-treated control; assay type: functional; summary of the method: as §1
Mus musculus [10] = assay: Antiallodynic activity in OF1 mouse neuropathic pain model assessed as increase in partial sciatic nerve ligation-induced reduction of threshold for paw withdrawal at 25 mg/kg, po after 20 mins by von frey test relative to vehicle-treated control; assay type: functional; set-up: scale not given: the % may be the effect or the level left; summary of the method: as §2
Mus musculus [11] = assay: Antinociceptive activity in OF1 mouse acute central pain model at 20 mg/kg, iv after 10 mins by hot plate test relative to vehicle-treated control; assay type: functional
Summary of the method: (§4)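 Male OF1 mice, iv dosing in water/mannitol (50 mg/mL) vehicle. Hot plate at 52 ± 1 °C read 10 min post-injection. Jump latency with a 240 s cutoff, expressed as % MPE. n = 10 per group. ANOVA with Newman–Keuls or Bonferroni tests versus vehicle.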

Rattus norvegicus [12] = assay: Antinociceptive activity in Sprague-Dawley rat acute centrospinal nociception model at 20 mg/kg, iv administered with EtOH/Tween80/water after 10 mins by tail flick test relative to vehicle-treated control
Mus musculus [13] = assay: Antinociceptive activity in OF1 mouse acute central pain model at 10 mg/kg, iv after 10 mins by hot plate test relative to vehicle-treated control; assay type: functional
Mus musculus [14] = assay: Antinociceptive activity in iv dosed OF1 mouse acute central pain model assessed as jump latency administered with water/mannitol after 10 mins by hot plate test relative to vehicle-treated control; assay type: functional; summary of the method: as §4
Mus musculus [15] = assay: Antinociceptive activity in OF1 mouse acute central pain model at 40 mg/kg, iv after 10 mins by hot plate test relative to vehicle-treated control; assay type: functional; summary of the method: as §4
Mus musculus [16] = assay: Antinociceptive activity in OF1 mouse persistent pain model assessed as reduction of formalin-induced paw licking at 50 mg/kg, po administered with EtOH/methyl cellulose in water 90 mins prior to formalin challenge measured after 1 to 5 mins relative to vehicle-treated control; assay type: functional; set-up: scale not given: the % may be the effect or the level left; summary of the method: as §3
Mus musculus [17] = assay: Antinociceptive activity in iv dosed OF1 mouse acute central pain model assessed as jump latency administered with EtOH/Tween80/water after 10 mins by hot plate test relative to vehicle-treated control; assay type: functional
Summary of the method: (§5)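 Male OF1 mice dosed iv in ethanol/Tween80/water (1/1/8). Jump latency on a 52 ± 1 °C hot plate (240 s cutoff) read 10 min after injection, expressed as mean % MPE ± SEM. n = 18–21 per group for dose–response, n = 8 for 10 mg/kg comparisons. ED50 taken from dose–response. ANOVA + Bonferroni.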

Rattus norvegicus [18] = assay: Antinociceptive activity in Sprague-Dawley rat acute centrospinal nociception model at 100 mg/kg, po after 20 mins by tail flick test relative to vehicle-treated control; assay type: functional
Mus musculus [19] = assay: Antinociceptive activity in OF1 mouse acute central pain model at 10 mg/kg, iv administered with EtOH/Tween80/water after 10 mins by hot plate test relative to vehicle-treated control; assay type: functional; summary of the method: as §5
Mus musculus [20] = assay: Antinociceptive activity in OF1 mouse acute central pain model assessed as time duration of action at 40 mg/kg, iv administered with water/mannitol after 10 mins by hot plate test relative to vehicle-treated control; assay type: functional
Rattus norvegicus [21] = assay: Prodrug activation in rat plasma at 200 mg, po after 30 mins by LC/MS/MS analysis; details: 0.5 h
Mus musculus [22] = assay: Antinociceptive activity in OF1 mouse acute central pain model at 60 mg/kg, iv after 10 mins by hot plate test relative to vehicle-treated control; assay type: functional; summary of the method: as §4
Mus musculus [23] = assay: Activity in OF1 mouse acute central pain model at 10 mg/kg, iv administered as single dose by hot plate test; assay type: functional, organism-based; set-up: dose 10 mg/kg
Mus musculus [24] = assay: Activity in OF1 mouse acute central pain model at 150 mg/kg, po administered as single dose by hot plate test; assay type: functional, organism-based; set-up: dose 150 mg/kg
Summary of the method: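 Hot plate at 52 ± 1 °C, male OF1 mice. Single oral dose of 150 mg/kg. Jump latency recorded with a 240 s cutoff and converted to % MPE against control latency.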

Mus musculus [25] = assay: Antinociceptive activity in po dosed CD1 mouse after 45 mins by hot plate test; assay type: functional; details: 0.75 h
Mus musculus [26] = assay: Antinociceptive activity in iv dosed CD1 mouse administered with EtOH/cremophor/water after 10 mins by hot plate test; assay type: functional

Compound: CCC(=O)OC(OC(=O)CNC(=O)[C@@H](CSSC[C@@H](N)CCSC)Cc1ccccc1)C(C)C (stereo partly drawn)
Activity (Mus musculus [1]): 24% | Activity (Mus musculus [2]): 32% | Activity (Mus musculus [3]): 8%

Drug metabolism (Rattus norvegicus [21]): 98%
Compound: CCOC(=O)OC(C)OC(=O)CNC(=O)[C@@H](CSSC[C@@H](N)CCSC)Cc1ccccc1.O=CO (stereo partly drawn)
Activity (Mus musculus [1]): 28% | Activity (Rattus norvegicus [4]): tde | Activity (Mus musculus [5]): inactive | Time (Mus musculus [6]): <1 h | Activity (Mus musculus [7]): Active | Activity (Mus musculus [8]): 41% | ED50 (Mus musculus [9]): 133 mg/kg | Activity (Mus musculus [10]): 51% | Activity (Mus musculus [2]): 58% | Activity (Mus musculus [11]): 58% | Emax at 20 mg/kg (Rattus norvegicus [12]): 40% | Activity (Mus musculus [13]): 35% | Activity (Mus musculus [14]): Dose-dependent effect | ED50 (Mus musculus [14]): 16 mg/kg | Activity (Mus musculus [15]): 97% | Activity (Mus musculus [16]): 41% | Activity (Mus musculus [17]): Dose-dependent effect | ED50 (Mus musculus [17]): 4.5 mg/kg | Activity (Rattus norvegicus [18]): 10% | Activity (Mus musculus [19]): 78% | Time (Mus musculus [20]): <40 min | Activity (Mus musculus [3]): 7%

Compound: CCOC(=O)OC(C)OC(=O)[C@@H](NC(=O)[C@@H](CSSC[C@@H](N)CCSC)Cc1ccccc1)C(C)O (stereo partly drawn)
Activity (Mus musculus [22]): 84% | Activity (Mus musculus [11]): 29% | Activity (Mus musculus [15]): 61%

Compound: CSCC[C@H](N)CSSC[C@@H](Cc1ccccc1)C(=O)N[C@H](C(=O)O)[C@@H](C)O
Activity (Mus musculus [23]): inactive | Activity (Mus musculus [24]): inactive

Compound: C[S+]([O-])CC[C@H](N)CSSC[C@@H](Cc1ccccc1)C(=O)NCC(=O)O (stereo partly drawn)
Activity (Mus musculus [23]): inactive | Activity (Mus musculus [24]): inactive

Compound: CSCC[C@H](N)CSSC[C@@H](Cc1ccccc1)C(=O)N[C@@H](C)C(=O)OCc1ccccc1
ED50 (Mus musculus [25]): 410 mg/kg | ED50 (Mus musculus [26]): 3 mg/kg

Compound: CCOC(=O)OC(C)OC(=O)CNC(=O)[C@@H](CSSC[C@@H](N)CC[S+](C)[O-])Cc1ccccc1.O=CO (stereo partly drawn)
Activity (Mus musculus [8]): 54% | Activity (Mus musculus [16]): 41% | Activity (Mus musculus [19]): 30%

Compound: CCC(=O)OC(OC(=O)CNC(=O)[C@@H](CSSC[C@@H](N)CCSC)Cc1ccccc1)C1CCCCC1 (stereo partly drawn)
Activity (Mus musculus [1]): 10% | Activity (Mus musculus [2]): 8% | Activity (Mus musculus [3]): 12%

Compound: CCOC(=O)COC(=O)[C@H](C)NC(=O)C(CSSC[C@@H](N)CCSC)Cc1ccsc1 (stereo partly drawn)
Activity (Mus musculus [11]): 32%

Compound: CSCC[C@H](N)CSSCC(Cc1ccsc1)C(=O)N[C@@H](C)C(=O)OC(CO)CO (stereo partly drawn)
Activity (Mus musculus [11]): 22%

Compound: CSCC[C@H](N)CSSC[C@@H](Cc1ccccc1)C(=O)NCC(=O)O
Activity (Mus musculus [23]): inactive | Activity (Mus musculus [24]): inactive

Compound: CCOC(=O)OC(OC(=O)CNC(=O)[C@@H](CSSC[C@@H](N)CCSC)Cc1ccccc1)C(C)C (stereo partly drawn)
Activity (Mus musculus [1]): 18% | Activity (Mus musculus [2]): 46% | Activity (Mus musculus [3]): 0%

Compound: CSCC[C@H](N)CSSCC(Cc1ccsc1)C(=O)N[C@@H](C)C(=O)OC[C@H](COC(C)=O)OC(C)=O (stereo partly drawn)
Activity (Mus musculus [11]): 29%

Compound: CSCC[C@H](N)CSSCC(Cc1ccsc1)C(=O)N[C@@H](C)C(=O)O (stereo partly drawn)
Activity (Mus musculus [23]): inactive | Activity (Mus musculus [24]): inactive

Compound: CSCC[C@H](N)CSSCC(Cc1ccsc1)C(=O)N[C@@H](C)C(=O)OC(COC(C)=O)COC(C)=O (stereo partly drawn)
Activity (Mus musculus [11]): 40%

Compound: CCOC(=O)OC(C)OC(=O)[C@H](C)NC(=O)C(CSSC[C@@H](N)CCSC)Cc1ccsc1 (stereo partly drawn)
Activity (Mus musculus [11]): 44%

Compound: CCOC(=O)OC(OC(=O)CNC(=O)[C@@H](CSSC[C@@H](N)CCSC)Cc1ccccc1)C1CCCCC1 (stereo partly drawn)
Activity (Mus musculus [1]): 3% | Activity (Mus musculus [2]): 17% | Activity (Mus musculus [3]): 8%

Compound: CSCC[C@H](N)CSSCC(Cc1ccsc1)C(=O)N[C@@H](C)C(=O)OCCS(C)(=O)=O (stereo partly drawn)
Activity (Mus musculus [11]): 22%

Compound: CSCC[C@H](N)CSSCC(Cc1ccsc1)C(=O)N[C@@H](C)C(=O)OC[C@H]1O[C@@H](O)[C@H](O)[C@@H](O)[C@@H]1O (stereo partly drawn)
Activity (Mus musculus [11]): 10%
